Measurements reported in ChEMBL document CHEMBL3779827, “A new series of 2-phenol-4-aryl-6-chlorophenyl pyridine derivatives as dual topoisomerase I/II inhibitors: Synthesis, biological evaluation and 3D-QSAR study” (Eur J Med Chem, 2016).
Where a name gives a salt, the structure may show the parent alone.

Experiments:
[1] = Cytotoxicity against human DU145 cells after 48 hrs by CCK8 assay; conditions: DU-145, 48 h
HeLa = assay: Cytotoxicity against human HeLa cells after 48 hrs by CCK8 assay; format: functional, cell-based
How it was run: (§1)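 IC50 values are reported in micromolar. Adriamycin, etoposide and camptothecin served as positive controls.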

[2] = Cytotoxicity against human HCT15 cells after 48 hrs by CCK8 assay; format: functional, cell-based; conditions: HCT-15, 48 h; how it was run: as §1

## CC[C@@]1(O)C(=O)OCc2c1cc1n(c2=O)Cc2cc3ccccc3nc2-1 [CAMPTOTHECIN]
[1]
  IC50: 20 nM
HeLa
  IC50: 180 nM
[2]
  IC50: 2820 nM

## COc1cc([C@@H]2c3cc4c(cc3[C@@H](O[C@@H]3O[C@@H]5CO[C@@H](C)O[C@H]5[C@H](O)[C@H]3O)[C@H]3COC(=O)[C@H]23)OCO4)cc(OC)c1O [ETOPOSIDE]
[1]
  IC50: 2090 nM
[2]
  IC50: 18900 nM

## COc1cccc2c1C(=O)c1c(O)c3c(c(O)c1C2=O)C[C@@](O)(C(=O)CO)C[C@@H]3O[C@H]1C[C@H](N)[C@H](O)[C@H](C)O1 [DOXORUBICIN HYDROCHLORIDE]
[2]
  IC50: 1230 nM
